For four compounds, IC50, Activity and Stability results are on record in ChEMBL document CHEMBL1152259, “Synthesis of new sulfonate and phosphonate derivatives for cation-independent mannose 6-phosphate receptor targeting” (Bioorg Med Chem Lett, 2008).

Broadly, the IC50 is the concentration needed to halve the response being measured. Lower therefore signals inhibition by little substance.

Data set [1] concerns the target Insulin-like growth factor 2 receptor ([…], cation-independent mannose-6-phosphate receptor, CI-MPR; hIGF-IIR) (Homo sapiens, UniProt P11717). Description: Binding affinity to CI-M6PR. A digest of the protocol: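 Competitive displacement ELISA: biotinylated CI-M6PR bound to pentamannose 6-phosphate adsorbed on microtiter wells, challenged with increasing analog concentrations. Remaining bound receptor detected with streptavidin/peroxidase and o-phenylenediamine substrate by optical density. IC50 taken from dose-inhibition curves. Mean of triplicates from one experiment, confirmed in two further experiments.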

A short description of data set [2]: Cytotoxicity against human fibroblast up to 100 uM after 4 days by MTT assay. Type of data set: cell-based. To be noted: 96 h. An outline of the steps: (§1)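 Human fibroblasts, MCF7 and MDA-MB-231 cells exposed in culture medium for 4 days to increasing concentrations up to 100 µM, with untreated controls. Proliferation read by MTT assay. Triplicates from one experiment, confirmed in two further experiments.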

The test system of another data set is MCF7. Briefly: Cytotoxicity against human MCF7 cells up to 100 uM by MTT assay. It counts as cell-based. A digest of the protocol:
as §1

For a further data set, the system named is Serum. Description: Stability in human serum after 2 days. Type of data set: ADME, cell-free. To be noted: 48 h. A digest of the protocol: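 Analogs incubated 2 days at 37 °C with 75% human serum or without serum. Residual capacity to inhibit biotinylated CI-M6PR binding to plate-adsorbed pentamannose 6-phosphate was then assayed. Result expressed relative to day-0 controls with or without serum, set as 100%. Mean ± standard deviations of triplicates, confirmed in two further experiments.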

For the next data set, the system named is MDA-MB-231. Briefly: Cytotoxicity against human MDA-MB-231 cells up to 100 uM by MTT assay. Type of data set: cell-based. A digest of the protocol:
as §1
(Tetrazolium assays rely on reduction of a dye to a coloured formazan, in cell work by metabolically active cells.)

Sequence of UniProt P11717 (P11717 whole entry, looked up): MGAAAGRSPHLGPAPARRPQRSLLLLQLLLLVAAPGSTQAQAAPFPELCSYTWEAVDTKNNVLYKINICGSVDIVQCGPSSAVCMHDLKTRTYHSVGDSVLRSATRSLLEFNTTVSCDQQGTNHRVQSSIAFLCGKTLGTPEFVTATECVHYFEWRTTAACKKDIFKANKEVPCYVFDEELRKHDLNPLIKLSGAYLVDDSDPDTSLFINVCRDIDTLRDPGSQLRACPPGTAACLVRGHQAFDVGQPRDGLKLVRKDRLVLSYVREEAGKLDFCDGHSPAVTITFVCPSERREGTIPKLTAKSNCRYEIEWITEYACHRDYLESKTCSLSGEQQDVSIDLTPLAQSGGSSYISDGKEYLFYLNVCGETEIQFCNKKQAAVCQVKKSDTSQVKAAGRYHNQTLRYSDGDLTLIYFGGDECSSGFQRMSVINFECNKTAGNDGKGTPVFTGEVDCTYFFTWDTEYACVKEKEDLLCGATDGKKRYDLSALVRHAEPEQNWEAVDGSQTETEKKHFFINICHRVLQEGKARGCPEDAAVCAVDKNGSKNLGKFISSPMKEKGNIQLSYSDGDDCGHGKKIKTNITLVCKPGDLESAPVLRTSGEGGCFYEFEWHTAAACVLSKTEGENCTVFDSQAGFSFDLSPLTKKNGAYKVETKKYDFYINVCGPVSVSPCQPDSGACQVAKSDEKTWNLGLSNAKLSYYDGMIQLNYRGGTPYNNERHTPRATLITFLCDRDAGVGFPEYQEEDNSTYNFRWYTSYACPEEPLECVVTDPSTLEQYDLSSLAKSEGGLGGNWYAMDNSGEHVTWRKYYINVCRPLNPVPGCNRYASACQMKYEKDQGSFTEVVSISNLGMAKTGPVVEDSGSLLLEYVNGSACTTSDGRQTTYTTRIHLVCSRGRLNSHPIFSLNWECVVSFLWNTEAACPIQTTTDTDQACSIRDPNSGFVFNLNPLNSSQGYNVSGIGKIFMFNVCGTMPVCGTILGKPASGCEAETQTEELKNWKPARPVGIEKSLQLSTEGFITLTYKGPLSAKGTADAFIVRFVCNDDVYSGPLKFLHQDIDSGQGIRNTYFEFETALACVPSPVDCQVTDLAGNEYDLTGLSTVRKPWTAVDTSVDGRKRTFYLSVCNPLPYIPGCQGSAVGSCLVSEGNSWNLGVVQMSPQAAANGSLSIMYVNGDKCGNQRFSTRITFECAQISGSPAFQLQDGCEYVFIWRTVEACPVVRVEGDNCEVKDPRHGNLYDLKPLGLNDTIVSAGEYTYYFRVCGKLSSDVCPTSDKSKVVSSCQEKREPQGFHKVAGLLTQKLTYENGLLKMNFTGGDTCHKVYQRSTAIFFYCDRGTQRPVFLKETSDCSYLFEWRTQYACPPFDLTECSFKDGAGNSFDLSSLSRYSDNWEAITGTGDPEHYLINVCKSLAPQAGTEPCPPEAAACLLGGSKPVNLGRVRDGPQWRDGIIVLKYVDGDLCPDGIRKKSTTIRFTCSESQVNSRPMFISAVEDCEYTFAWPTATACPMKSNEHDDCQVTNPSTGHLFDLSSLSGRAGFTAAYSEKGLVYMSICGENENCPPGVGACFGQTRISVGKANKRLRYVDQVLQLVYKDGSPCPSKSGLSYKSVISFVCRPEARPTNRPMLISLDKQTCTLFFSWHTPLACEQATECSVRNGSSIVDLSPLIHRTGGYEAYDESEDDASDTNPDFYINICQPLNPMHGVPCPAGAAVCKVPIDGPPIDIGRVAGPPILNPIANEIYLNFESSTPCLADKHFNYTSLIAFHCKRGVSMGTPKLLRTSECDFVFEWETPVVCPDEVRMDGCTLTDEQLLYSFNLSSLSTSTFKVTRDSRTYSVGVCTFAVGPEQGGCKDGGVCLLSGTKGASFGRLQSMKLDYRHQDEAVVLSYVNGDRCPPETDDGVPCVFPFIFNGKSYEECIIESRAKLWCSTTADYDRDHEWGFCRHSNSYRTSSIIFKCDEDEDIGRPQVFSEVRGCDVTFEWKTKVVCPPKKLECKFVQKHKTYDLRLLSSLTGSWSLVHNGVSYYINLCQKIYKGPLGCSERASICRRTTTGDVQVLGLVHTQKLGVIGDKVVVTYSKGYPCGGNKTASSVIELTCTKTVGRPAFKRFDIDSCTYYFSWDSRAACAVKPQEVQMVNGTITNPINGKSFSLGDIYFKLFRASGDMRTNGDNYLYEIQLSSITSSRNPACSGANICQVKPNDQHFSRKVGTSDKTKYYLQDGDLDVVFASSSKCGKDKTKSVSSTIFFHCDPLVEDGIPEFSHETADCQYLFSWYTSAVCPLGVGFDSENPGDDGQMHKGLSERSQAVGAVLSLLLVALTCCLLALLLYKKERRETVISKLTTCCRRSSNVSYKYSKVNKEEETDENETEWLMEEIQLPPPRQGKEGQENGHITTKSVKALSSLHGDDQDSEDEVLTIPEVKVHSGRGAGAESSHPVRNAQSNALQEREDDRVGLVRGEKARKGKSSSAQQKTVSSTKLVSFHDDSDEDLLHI

For the compound `CO[C@H]1O[C@H](/C=C/P(=O)([O-])[O-])[C@@H](O)[C@H](O)[C@@H]1O.[Na+].[Na+]`, the concentration for half-maximal inhibition (IC50) in data set [1] amounted to 22 µM. In addition, the Activity entry (in data set [2]; in the data set with MCF7; with MDA-MB-231) was “Not Active” each time. The Stability entry in the data set on Serum is “Stable”.
`O=P(O)(O)OC[C@H]1OC(O)[C@@H](O)[C@@H](O)[C@@H]1O` (stereo partly specified) came in with a concentration for half-maximal inhibition (IC50) in data set [1] of 23 µM.
Take `CO[C@H]1O[C@H](CCS(=O)(=O)[O-])[C@@H](O)[C@H](O)[C@@H]1O.[Na+]`: the concentration for half-maximal inhibition (IC50) in data set [1] was found to be 150 µM. Moreover, the Activity result (in data set [2]; with MCF7; with MDA-MB-231) was “Not Active” each time. For the same compound, in the data set with Serum, the Stability entry was “Stable”.
In turn, `CO[C@H]1O[C@H](/C=C/S(=O)(=O)[O-])[C@@H](O)[C@H](O)[C@@H]1O.[Na+]` showed a 50% inhibitory concentration (IC50) in data set [1] of 71 µM. The Activity entry (in data set [2]; in the data set with MCF7; in the data set with MDA-MB-231) was “Not Active” in each case. In addition, in the data set with Serum, the Stability result is on record as “Stable”.
